Data from ChEMBL document CHEMBL1949539, “Synthesis and antikinetoplastid activity of a series of N,N'-substituted diamines” (Bioorg Med Chem Lett, 2012).

Assays:
Leishmania donovani = test: Antileishmanial activity against Leishmania donovani S1 promastigotes after 72 hrs by alamar blue assay; assay type: functional, organism-based; details: S1, 72 h
Trypanosoma brucei = test: Antitrypanosomal activity against Trypanosoma brucei MITat 427 clone 221a trypomastigotes after 3 days by alamar blue assay; assay type: functional, organism-based; details: 72 h
[1] = Selectivity ratio of IC50 for african green monkey Vero cells to IC50 for Trypanosoma brucei MITat 427 clone 221a trypomastigotes; assay type: ADME, cell-based; details: read-out: Ratio IC50
In short: (§1)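 Selectivity index was calculated as the IC50 in Vero cells divided by the IC50 in the parasite.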

Vero [2] = test: Cytotoxicity against african green monkey Vero cells at 4.76 ug/ml after 48 hrs by neutral red assay; assay type: cell-based; details: chlorocebus sabaeus
Trypanosoma cruzi = test: Antitrypanosomal activity against Trypanosoma cruzi clone CL-Brener epimastigotes after 14 days by alamar blue assay; assay type: functional, organism-based; details: 336 h
[3] = Selectivity ratio of IC50 for african green monkey Vero cells to IC50 for Leishmania donovani S1 promastigotes; assay type: ADME, cell-based; details: Vero cells versus Leishmania donovani S1 promastigotes, read-out: Ratio IC50; in short: as §1
Vero [4] = test: Cytotoxicity against african green monkey Vero cells after 48 hrs by neutral red assay; assay type: cell-based; details: chlorocebus sabaeus
[5] = Selectivity ratio of IC50 for african green monkey Vero cells to IC50 for Trypanosoma cruzi clone CL-Brener epimastigotes; assay type: ADME, cell-based; details: read-out: Ratio IC50; in short: as §1

Row | Compound | IC50 (Leishmania donovani) [nM] | IC50 (Trypanosoma brucei) [nM] | selectivity ratio [1] | Activity (Vero [2]) | IC50 (Trypanosoma cruzi) [nM] | selectivity ratio [3] | IC50 (Vero [4]) [nM] | selectivity ratio [5]
1 | c1ccc(CNCCCNCc2ccccc2)cc1 | 11000 | 6450 | > 3 | Non-toxic | > 10000 | > 27 | – | –
2 | COc1ccc(CNCCCNCc2ccc(OC)cc2)cc1 | 1240 | 2040 | > 7 | Non-toxic | > 10000 | > 12 | – | –
3 | COc1ccc(CNCCCCCCNCc2ccc(OC)cc2)cc1 | 6730 | 220 | 60 | – | > 10000 | 2 | 8320 | –
4 | COc1ccc(CNCCCCCCCCNCc2ccc(OC)cc2)cc1 | 1560 | 5500 | > 2 | Non-toxic | > 10000 | > 5 | – | –
5 | COc1ccc(CNCCCCCCCCCCNCc2ccc(OC)cc2)cc1 | 1450 | > 10000 | – | Non-toxic | 2300 | > 8 | – | > 5
6 | COc1ccc(CNCCCNCc2ccc(OC)c(O)c2)cc1O | > 100000 | > 10000 | – | Non-toxic | > 10000 | – | – | –
7 | COc1ccc(CNCCCCNCc2ccc(OC)c(O)c2)cc1O | > 100000 | > 10000 | – | Non-toxic | > 10000 | – | – | –
8 | COc1ccc(CNCCCCCCNCc2ccc(OC)c(O)c2)cc1O | 43800 | > 10000 | – | Non-toxic | > 10000 | > 0.3 | – | –
9 | COc1ccc(CNCCCCCCCCNCc2ccc(OC)c(O)c2)cc1O | 44400 | 5500 | > 2 | Non-toxic | > 10000 | > 0.3 | – | –
10 | COc1ccc(CNCCCCCCCCCCNCc2ccc(OC)c(O)c2)cc1O | 4500 | 960 | > 11 | Non-toxic | > 10000 | > 2 | – | –
11 | COc1cc(CNCCCNCc2ccc(OCc3ccccc3)c(OC)c2)ccc1OCc1ccccc1 | 230 | 190 | 35 | – | 810 | 29 | 6650 | 8
12 | COc1cc(CNCCCCNCc2ccc(OCc3ccccc3)c(OC)c2)ccc1OCc1ccccc1 | 240 | 170 | 52 | – | 730 | 37 | 2700 | 12
13 | COc1cc(CNCCCCCCNCc2ccc(OCc3ccccc3)c(OC)c2)ccc1OCc1ccccc1 | 210 | 190 | > 44 | Non-toxic | 740 | > 40 | – | > 11
14 | COc1cc(CNCCCCCCCCNCc2ccc(OCc3ccccc3)c(OC)c2)ccc1OCc1ccccc1 | 220 | 190 | 24 | – | 820 | 21 | 2700 | 6
15 | COc1cc(CNCCCCCCCCCCNCc2ccc(OCc3ccccc3)c(OC)c2)ccc1OCc1ccccc1 | 1200 | 110 | > 67 | Non-toxic | 800 | > 6 | – | > 10
16 | COc1ccc(CNCCCCNCc2ccc(OC)cc2)cc1 | 8520 | 3200 | > 5 | Non-toxic | > 10000 | > 2 | – | –
17 | C[C@@H]1[C@H](O)[C@@H](C)/C=C/C=C/C=C/C=C/C=C/C=C/C=C/[C@H](O[C@@H]2O[C@H](C)[C@@H](O)[C@H](N)[C@@H]2O)C[C@@H]2O[C@](O)(C[C@@H](O)C[C@@H](O)[C@H](O)CC[C@@H](O)C[C@@H](O)CC(=O)O[C@H]1C)C[C@H](O)[C@H]2C(=O)O [AMPHOTERICIN B] | 320 | – | – | – | – | – | – | –
18 | CC1CS(=O)(=O)CCN1/N=C/c1ccc([N+](=O)[O-])o1 (centres undefined) [NIFURTIMOX] | – | 1700 | – | – | 2100 | – | – | –
